Experiments:
[1] = system: Hepatitis C virus; test: Antiviral activity against Hepatitis C virus genotype 1a infected in human HuH7 cells assessed as inhibition of subgenomic replicon RNA replication after 72 hrs by luciferase reporter assay; type: functional, cell-based, Hepacivirus hominis; settings: subtype 1a, Huh-7, 72 h
[2] = system: Hepatitis C virus; test: Antiviral activity against Hepatitis C virus genotype 1b infected in human HuH7 cells assessed as inhibition of subgenomic replicon RNA replication after 72 hrs by luciferase reporter assay; type: functional, cell-based, Hepacivirus hominis; settings: Huh-7, 72 h
[3] = Cytotoxicity against human HuH7 cells by MTT assay; type: cell-based, Huh-7
Method in brief: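 Huh-7-derived HCV replicon cell lines were used, with MTT as the vital dye read-out.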

[4] = system: Hepatitis C virus; test: Antiviral activity against Hepatitis C virus genotype 2a infected in human HuH7 cells assessed as inhibition of subgenomic replicon RNA replication after 72 hrs by luciferase reporter assay; type: functional, cell-based, Hepacivirus hominis; settings: Huh-7, 72 h
[5] = system: Hepatitis C virus; test: Antiviral activity against Hepatitis C virus genotype 2b infected in human HuH7 cells assessed as inhibition of subgenomic replicon RNA replication after 72 hrs by luciferase reporter assay; type: functional, cell-based, Hepacivirus hominis; settings: Huh-7, 72 h
[6] = system: Hepatitis C virus; test: Antiviral activity against Hepatitis C virus genotype 3a infected in human HuH7 cells assessed as inhibition of subgenomic replicon RNA replication after 72 hrs by luciferase reporter assay; type: functional, cell-based, Hepacivirus hominis; settings: Huh-7, 72 h
[7] = system: Hepatitis C virus; test: Antiviral activity against Hepatitis C virus genotype 4a infected in human HuH7 cells assessed as inhibition of subgenomic replicon RNA replication after 72 hrs by luciferase reporter assay; type: functional, cell-based, Hepacivirus hominis; settings: Huh-7, 72 h
[8] = system: Hepatitis C virus; test: Antiviral activity against Hepatitis C virus genotype 5a infected in human HuH7 cells assessed as inhibition of subgenomic replicon RNA replication after 72 hrs by luciferase reporter assay; type: functional, cell-based, Hepacivirus hominis; settings: Huh-7, 72 h
[9] = system: Hepatitis C virus; test: Antiviral activity against Hepatitis C virus genotype 6a infected in human HuH7 cells assessed as inhibition of subgenomic replicon RNA replication after 72 hrs by luciferase reporter assay; type: functional, cell-based, Hepacivirus hominis; settings: Huh-7, 72 h
[10] = Drug anabolism in dog hepatocytes assessed as compound level at 10 uM after 24 hrs measured per million cells by mass spectrometer analysis; type: ADME, cell-based, Canis lupus familiaris, Hepatocyte
[11] = Inhibition of N-terminal His6-tagged Hepatitis C virus genotype 1b isolate Con1 NS5B RNA-dependent RNA polymerase activity by plate reader analysis
[12] = Inhibition of C-terminal His6-tagged and C-terminal 21 amino acids truncated Hepatitis C virus genotype 1a H77 NS5B RNA-dependent RNA polymerase activity using polyU or polyC RNA as template by microbeta plate reader analysis; design: species or system Hepatitis C virus (isolate H77)
[13] = Inhibition of C-terminal His6-tagged and C-terminal 21 amino acids truncated Hepatitis C virus genotype 2a JFH-1 NS5B RNA-dependent RNA polymerase activity using polyU or polyC RNA as template by microbeta plate reader analysis; design: species or system Hepatitis C virus JFH-1
[14] = Inhibition of C-terminal His6-tagged and C-terminal 21 amino acids truncated Hepatitis C virus genotype 3a VRL-69 NS5B RNA-dependent RNA polymerase activity using polyU or polyC RNA as template by microbeta plate reader analysis; design: species or system Hepatitis C virus subtype 3a
[15] = Drug anabolism in human HuH7 cells assessed as compound level at 10 uM after 24 hrs measured per million cells by mass spectrometer analysis; type: ADME, cell-based; settings: huh-7, 24 h
[16] = Inhibition of C-terminal His6-tagged and C-terminal 21 amino acids truncated Hepatitis C virus genotype 5a SA13 NS5B RNA-dependent RNA polymerase activity using polyU or polyC RNA as template by microbeta plate reader analysis
[17] = Inhibition of C-terminal His6-tagged and C-terminal 21 amino acids truncated Hepatitis C virus genotype 7a QC69 NS5B RNA-dependent RNA polymerase activity using polyU or polyC RNA as template by microbeta plate reader analysis; design: species or system Hepacivirus hominis
[18] = Drug anabolism in human HuH7 cells assessed as triphosphate level at 10 uM after 24 hrs measured per million cells by mass spectrometer analysis; type: ADME, cell-based; settings: huh-7, 24 h
[19] = Drug anabolism in human HuH7 cells assessed as diphosphate level at 10 uM after 24 hrs measured per million cells by mass spectrometer analysis; type: ADME, cell-based; settings: huh-7, 24 h
[20] = Drug anabolism in human HuH7 cells assessed as monophosphate level at 10 uM after 24 hrs measured per million cells by mass spectrometer analysis; type: ADME, cell-based; settings: huh-7, 24 h
[21] = system: Hepatocyte; test: Drug anabolism in human hepatocytes assessed as triphosphate level at 10 uM after 24 hrs measured per million cells by mass spectrometer analysis; type: ADME, cell-based
[22] = system: Hepatocyte; test: Drug anabolism in human hepatocytes assessed as diphosphate level at 10 uM after 24 hrs measured per million cells by mass spectrometer analysis; type: ADME, cell-based
[23] = system: Hepatocyte; test: Drug anabolism in human hepatocytes assessed as monophosphate level at 10 uM after 24 hrs measured per million cells by mass spectrometer analysis; type: ADME, cell-based
[24] = system: Hepatocyte; test: Drug anabolism in rat hepatocytes assessed as triphosphate level at 10 uM after 24 hrs measured per million cells by mass spectrometer analysis; type: ADME, cell-based
[25] = system: Hepatocyte; test: Drug anabolism in rat hepatocytes assessed as diphosphate level at 10 uM after 24 hrs measured per million cells by mass spectrometer analysis; type: ADME, cell-based
[26] = system: Hepatocyte; test: Drug anabolism in rat hepatocytes assessed as monophosphate level at 10 uM after 24 hrs measured per million cells by mass spectrometer analysis; type: ADME, cell-based
[27] = Drug anabolism in dog hepatocytes assessed as triphosphate level at 10 uM after 24 hrs measured per million cells by mass spectrometer analysis; type: ADME, cell-based, Canis lupus familiaris, Hepatocyte
[28] = Drug anabolism in dog hepatocytes assessed as diphosphate level at 10 uM after 24 hrs measured per million cells by mass spectrometer analysis; type: ADME, cell-based, Canis lupus familiaris, Hepatocyte
[29] = Drug anabolism in dog hepatocytes assessed as monophosphate level at 10 uM after 24 hrs measured per million cells by mass spectrometer analysis; type: ADME, cell-based, Canis lupus familiaris, Hepatocyte
[30] = Total clearance in Sprague-Dawley rat at 2 mg/kg, iv and 5 mg/kg, po by WinNonlin non-compartmental analysis; type: ADME, organism-based; settings: in vivo
Method in brief: (§1)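 PK study animals were male Sprague–Dawley rats.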

[31] = Volume of distribution at steady state in Sprague-Dawley rat at 2 mg/kg, iv and 5 mg/kg, po by WinNonlin non-compartmental analysis; type: ADME, organism-based; settings: in vivo, read-out: Vdss
Method in brief: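 Pharmacokinetics were determined in male Sprague–Dawley rats.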

[32] = Cmax in Sprague-Dawley rat at 5 mg/kg, po by WinNonlin non-compartmental analysis; type: ADME, organism-based; design: dose 5 mg/kg, route oral; settings: in vivo; method in brief: as §1
[33] = Total clearance in Beagle dog at 2 mg/kg, iv and 5 mg/kg, po by WinNonlin non-compartmental analysis; type: ADME, organism-based, Canis lupus familiaris; settings: in vivo
[34] = Volume of distribution at steady state in Beagle dog at 2 mg/kg, iv and 5 mg/kg, po by WinNonlin non-compartmental analysis; type: ADME, organism-based, Canis lupus familiaris; settings: in vivo, read-out: Vdss
[35] = Cmax in Beagle dog at 5 mg/kg, po by WinNonlin non-compartmental analysis; type: ADME, organism-based, Canis lupus familiaris; design: dose 5 mg/kg, route oral; settings: in vivo
[36] = Total clearance in cynomolgus monkey at 2 mg/kg, iv and 5 mg/kg, po by WinNonlin non-compartmental analysis; type: ADME, organism-based, Macaca fascicularis; settings: in vivo
[37] = Volume of distribution at steady state in cynomolgus monkey at 2 mg/kg, iv and 5 mg/kg, po by WinNonlin non-compartmental analysis; type: ADME, organism-based, Macaca fascicularis; settings: in vivo, read-out: Vdss
[38] = Cmax in cynomolgus monkey at 5 mg/kg, po by WinNonlin non-compartmental analysis; type: ADME, organism-based, Macaca fascicularis; design: dose 5 mg/kg, route oral; settings: in vivo
[39] = Mitochondrial toxicity in human HepG2 cells assessed as increase in lactate production up to 10 uM measured for 14 days; type: cell-based, Mitochondria; settings: hepg2, 336 h
[40] = Mitochondrial toxicity in human HepG2 cells assessed as decrease in mitochondrial DNA content up to 10 uM measured for 14 days; type: cell-based, Mitochondria; settings: hepg2, 336 h
[41] = Cytotoxicity in rat liver epithelial cells; type: cell-based, Epithelial cell
[42] = Cytotoxicity in rat kidney fibroblasts; design: species or system Fibroblast
[43] = Cytotoxicity in rat heart myoblasts; design: species or system Myoblast
[44] = Inhibition of erythroid progenitor proliferation in human bone marrow cells up to 100 uM; type: cell-based; settings: bone marrow cell
[45] = Inhibition of myeloid progenitor proliferation in human bone marrow cells up to 100 uM; type: cell-based; settings: bone marrow cell
[46] = system: Salmonella typhimurium; test: Genotoxicity in Salmonella typhimurium by Ames test; type: toxicity, organism-based; settings: salmonella enterica subsp. enterica serovar typhimurium
[47] = system: Rattus norvegicus; test: Toxicity in rat assessed as animal death up to 400 mg/kg, po administered as single dose; type: organism-based; design: dose 400 mg/kg, route oral; settings: in vivo
[48] = system: Hepatocyte; test: Drug anabolism in human hepatocytes assessed as compound level at 10 uM after 24 hrs measured per million cells by mass spectrometer analysis; type: ADME, cell-based
[49] = system: Hepatocyte; test: Drug anabolism in rat hepatocytes assessed as compound level at 10 uM after 24 hrs measured per million cells by mass spectrometer analysis; type: ADME, cell-based

With C[C@@]1(O)[C@H](O)[C@@H](CO)O[C@H]1c1ccc2c(N)ncnn12 the EC50 [1] was 0.76 µM, the EC50 [2] was 1.6 µM and the CC50 [3] was greater than 100 µM. It also gave an EC50 [4] of 0.63 µM, an EC50 [5] of 0.41 µM and an EC50 [6] of 0.42 µM. It also gave an EC50 [7] of 0.88 µM, an EC50 [8] of 0.82 µM and an EC50 [9] of 1 µM. It also gave a Drug metabolism [10] of 29.7 pmol, an IC50 [11] of 0.37 µM and an IC50 [12] of 0.57 µM. The IC50 [13] was 0.39 µM, the IC50 [14] was 0.5 µM and the Drug metabolism [15] was 31.8 pmol. It also gave an IC50 [16] of 0.48 µM, an IC50 [17] of 0.81 µM and a Drug metabolism [18] of 9.33 pmol. It also gave a Drug metabolism [19] of 0.53 pmol, a Drug metabolism [20] of 3.36 pmol and a Drug metabolism [21] of 487 pmol. For the same compound, the Drug metabolism [22] was 40.5 pmol, the Drug metabolism [23] was 27.6 pmol and the Drug metabolism [24] was 49.9 pmol. For the same compound, the Drug metabolism [25] was 9.7 pmol, the Drug metabolism [26] was 7.3 pmol and the Drug metabolism [27] was 51.2 pmol. It also gave a Drug metabolism [28] of 8.3 pmol, a Drug metabolism [29] of 7 pmol and a clearance [30] of 18.8 mL/min/kg. It also gave a Vd [31] of 4.19 L/kg, a Cmax [32] of 2380 nM and a clearance [33] of 11.4 mL/min/kg. The Vd [34] was 5.22 L/kg, the Cmax [35] was 8360 nM and the clearance [36] was 20.5 mL/min/kg. For the same compound, the Vd [37] was 2.43 L/kg, the Cmax [38] was 820 nM and the Activity [39] was “Non-toxic”. For the same compound, the Activity [40] was “Non-toxic”, the CC50 [41] was 190 µM and the CC50 [42] was greater than 250 µM. For the same compound, the CC50 [43] was greater than 250 µM, the Activity [44] was “Non-toxic” and the Activity [45] was “Non-toxic”. The Activity [46] was “Non-toxic”, the Activity [47] was “Toxic” and the Drug metabolism [48] was 46.2 pmol. The Drug metabolism [49] was 16.9 pmol.
